pIC50: −log10 of the molar value. Active and inactive are the calls of the source. No cut-off for these calls is given here.
Columns and labels:
A549 [1] = test: Antiproliferative activity against human A549 cells assessed as reduction in cell viability after 24 hrs by MTT assay; assay type: functional, cell-based; conditions: A549, 24 h
A549 [2] = test: Induction of apoptosis in human A549 cells assessed as viable cells at 4 uM after 24 hrs by Annexin-V/PI staining based flow cytometry analysis (reference value: 91.4%); assay type: functional; conditions: A549, 24 h, read-out: Activity
How it was run: (§1)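 A549 cells seeded overnight at 37 °C, 5% CO2, then exposed to 0, 2, 4, 8 or 12 µM for 24 h (dose series) or 8 µM for 0, 12, 24, 36 h (time series). Harvested, PBS-washed, stained with Annexin V-FITC and PI in binding buffer 15 min at room temperature in the dark, analysed by flow cytometry; three independent experiments.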

A549 [3] = test: Induction of apoptosis in human A549 cells assessed as necrotic cells after at 4 uM 24 hrs by Annexin-V/PI staining based flow cytometry analysis (reference value: 1.81%); assay type: functional; how it was run: as §1
A549 [4] = test: Induction of apoptosis in human A549 cells assessed as viable cells at 8 uM after 24 hrs by Annexin-V/PI staining based flow cytometry analysis (reference value: 91.4%); assay type: functional; conditions: A549, 24 h, read-out: Activity; how it was run: as §1
A549 [5] = test: Induction of apoptosis in human A549 cells assessed as early apoptotic cells at 8 uM after 24 hrs by Annexin-V/PI staining based flow cytometry analysis (reference value: 1.15%); assay type: functional
A549 [6] = test: Induction of apoptosis in human A549 cells assessed as late apoptotic cells at 8 uM after 24 hrs by Annexin-V/PI staining based flow cytometry analysis (reference value: 5.69%); assay type: functional; how it was run: as §1
A549 [7] = test: Induction of apoptosis in human A549 cells assessed as early apoptotic cells at 12 uM after 24 hrs by Annexin-V/PI staining based flow cytometry analysis (reference value: 1.15%); assay type: functional
A549 [8] = test: Induction of apoptosis in human A549 cells assessed as necrotic cells after at 8 uM 12 hrs by Annexin-V/PI staining based flow cytometry analysis (reference value: 2.98%); assay type: functional; how it was run: as §1
A549 [9] = test: Induction of apoptosis in human A549 cells assessed as viable cells at 8 uM after 24 hrs by Annexin-V/PI staining based flow cytometry analysis (reference value: 88.4%); assay type: functional; conditions: A549, 24 h, read-out: Activity; how it was run: as §1
A549 [10] = test: Induction of apoptosis in human A549 cells assessed as necrotic cells after at 8 uM 24 hrs by Annexin-V/PI staining based flow cytometry analysis (reference value: 2.98%); assay type: functional; how it was run: as §1
A549 [11] = test: Induction of apoptosis in human A549 cells assessed as necrotic cells after at 8 uM 36 hrs by Annexin-V/PI staining based flow cytometry analysis (reference value: 2.98%); assay type: functional; how it was run: as §1
A549 [12] = test: Induction of apoptosis in human A549 cells assessed as reduction in Bcl-2 expression at 2 to 8 uM after 24 hrs by Western blot analysis; assay type: functional, cell-based
How it was run: (§2)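 A549 cells in 6-well plates were lysed in RIPA buffer with protease inhibitors on ice for 30 min and cleared at 4 °C. Protein was quantified by BCA, run on SDS-PAGE and transferred to PVDF. Membranes were blocked with milk, probed with primary antibody (1:1000) overnight at 4 °C, then secondary antibody (1:3000-1:5000) 1 h at RT. Detection by ECL; band densitometry normalised to GAPDH (β-actin also used). Three independent experiments.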

A549 [13] = test: Induction of apoptosis in human A549 cells assessed as reduction in caspase-3 expression at 2 to 8 uM after 24 hrs by Western blot analysis; assay type: functional, cell-based; how it was run: as §2
A549 [14] = test: Induction of apoptosis in human A549 cells assessed as increase in Bax expression at 2 to 8 uM after 24 hrs by Western blot analysis; assay type: functional, cell-based
How it was run: (§3)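 Western blot of A549 cells treated for 24 h. Lysates in RIPA buffer were run on SDS-PAGE and transferred to PVDF. Primary antibody at 1:1000 overnight at 4 °C, secondary antibody at 1:3000-1:5000 for 1 h, ECL detection. Densitometry was normalised to GAPDH; mean ± S.E.M. from three independent experiments.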

A549 [15] = test: Induction of apoptosis in human A549 cells assessed as PARP cleavage expression at 2 to 8 uM after 24 hrs by Western blot analysis; assay type: functional, cell-based; how it was run: as §3
A549 [16] = test: Induction of apoptosis in human A549 cells assessed as low mitochondrial membrane potential at 4 uM after 12 hrs by JC-1 staining-based flow cytometric analysis (reference value: 6.3%); assay type: functional
A549 [17] = test: Induction of apoptosis in human A549 cells assessed as high mitochondrial membrane potential at 4 uM after 12 hrs by JC-1 staining-based flow cytometric analysis (reference value: 90.6%); assay type: functional
How it was run: (§4)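 JC-1 staining of A549 cells treated for 12 h. CCCP-treated wells, 20 min at 37 °C, served as positive control. Collected cells were incubated with JC-1 solution at 37 °C for 30 min, washed, and analysed by flow cytometry for the fraction with high ΔΨm and for PI-positive cells. Results are mean ± S.E.M. of three replicates.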

A549 [18] = test: Induction of apoptosis in human A549 cells assessed as high mitochondrial membrane potential at 12 uM after 12 hrs by JC-1 staining-based flow cytometric analysis (reference value: 90.6%); assay type: functional; how it was run: as §4
A549 [19] = test: Induction of apoptosis in human A549 cells at 8 uM by Annexin-V/PI staining based flow cytometry analysis; assay type: functional, cell-based; conditions: TDE = time-dependent effect; how it was run: as §1
A549 [20] = test: Cell cycle arrest in human A549 cells assessed as accumulation at G2/M phase at 4 uM after 24 hrs by RNAse A/ PI staining based flow cytometric analysis (reference value: 9.47%); assay type: functional
How it was run: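 A549 cells at 5.0×10^4 per well were grown 12 h at 37 °C. Treatment was 0, 2, 4 or 8 µM for 24 h, or 8 µM for 0, 12, 24 or 36 h. Cells were fixed in 70% ethanol at −20 °C for at least 12 h, then stained in PBS with 0.1 mg/mL RNase A and 5 µg/mL PI. At least 10,000 events per sample were collected by flow cytometry to give G0/G1, S and G2/M percentages.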

A549 [21] = test: Cell cycle arrest in human A549 cells assessed as downregulation of cyclin A expression at 2 to 8 uM by immunoblot analysis; assay type: functional, cell-based
How it was run: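 A549 lysates in RIPA buffer with protease inhibitors were run on SDS-PAGE and blotted to PVDF. Membranes were probed overnight at 4 °C with primary antibody at 1:1000, then secondary antibody at 1:3000-1:5000 for 1 h, and detected by ECL. Band intensity was normalised to GAPDH. Results are mean ± S.E.M. from three independent experiments.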

A549 [22] = test: Inhibition of Wnt/beta-catenin signaling pathway in human A549 cells assessed as increase in axin-2 expression by Western blot analysis; assay type: cell-based; how it was run: as §2
[23] = biological target: T1, Epidermal growth factor receptor (Homo sapiens, UniProt P00533); test: Inhibition of EGFR signalling in human A549 cells assessed as reduction in AKT phosphorylation after 24 hrs by Western blot analysis; assay type: cell-based; how it was run: as §2
[24] = biological target: T1, Epidermal growth factor receptor; test: Inhibition of EGFR signalling in human A549 cells assessed as reduction in ERK phosphorylation after 24 hrs by Western blot analysis; assay type: cell-based; how it was run: as §2
A549 [25] = test: Antitumour activity in ip dosed Balb/c mouse xenografted with human A549 cells assessed as increase in mouse survival at 2 to 4 mg/kg, ip administered once every two days for 32 days; assay type: functional, organism-based

T1 sequence (P00533 whole entry): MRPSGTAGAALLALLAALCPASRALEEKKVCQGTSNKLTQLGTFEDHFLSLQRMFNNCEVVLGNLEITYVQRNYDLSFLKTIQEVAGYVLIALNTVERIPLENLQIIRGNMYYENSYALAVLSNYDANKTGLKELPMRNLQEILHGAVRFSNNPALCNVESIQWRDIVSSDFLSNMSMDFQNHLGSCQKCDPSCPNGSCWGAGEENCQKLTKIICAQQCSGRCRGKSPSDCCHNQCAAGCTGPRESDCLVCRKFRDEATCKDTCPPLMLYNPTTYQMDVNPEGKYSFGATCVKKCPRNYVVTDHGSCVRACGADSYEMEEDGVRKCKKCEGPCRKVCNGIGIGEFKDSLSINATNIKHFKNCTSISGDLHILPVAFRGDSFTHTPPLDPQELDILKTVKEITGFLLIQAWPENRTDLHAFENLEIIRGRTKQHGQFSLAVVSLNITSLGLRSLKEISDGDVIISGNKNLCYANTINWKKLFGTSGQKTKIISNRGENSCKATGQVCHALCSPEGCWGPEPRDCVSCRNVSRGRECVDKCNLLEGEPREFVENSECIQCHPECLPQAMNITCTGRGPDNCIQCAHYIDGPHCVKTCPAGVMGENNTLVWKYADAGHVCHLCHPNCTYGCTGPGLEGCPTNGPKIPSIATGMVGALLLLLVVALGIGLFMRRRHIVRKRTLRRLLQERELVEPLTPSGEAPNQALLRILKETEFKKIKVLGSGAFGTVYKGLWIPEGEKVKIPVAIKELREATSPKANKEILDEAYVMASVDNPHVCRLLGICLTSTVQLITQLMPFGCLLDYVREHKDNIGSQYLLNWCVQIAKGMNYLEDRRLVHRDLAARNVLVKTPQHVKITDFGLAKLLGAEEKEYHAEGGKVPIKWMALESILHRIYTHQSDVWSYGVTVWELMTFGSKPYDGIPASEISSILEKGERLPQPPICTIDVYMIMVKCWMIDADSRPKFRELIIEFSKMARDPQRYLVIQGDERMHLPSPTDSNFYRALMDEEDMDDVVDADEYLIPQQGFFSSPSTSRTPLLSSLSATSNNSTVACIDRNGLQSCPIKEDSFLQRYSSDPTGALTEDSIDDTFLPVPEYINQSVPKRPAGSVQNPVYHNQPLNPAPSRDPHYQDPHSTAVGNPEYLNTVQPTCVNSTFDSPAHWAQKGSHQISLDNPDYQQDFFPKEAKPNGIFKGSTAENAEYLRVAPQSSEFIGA

CC(C)=CC[C@@H](OC(=O)/C=C\C(=O)c1ccc(F)cc1)C1=CC(=O)c2c(O)ccc(O)c2C1=O
pIC50 (A549 [1]): 5.36
viability at 4 µM (A549 [2]): 71.7%
Activity (A549 [3]): 0.175%
viability at 8 µM (A549 [4]): 30.6%
Activity (A549 [5]): 35.6%
Activity (A549 [6]): 30.5%
Activity (A549 [7]): 42.6%
Activity (A549 [8]): 2.04%
viability at 8 µM (A549 [9]): 37.1%
Activity (A549 [10]): 3.72%
Activity (A549 [11]): 3%
Activity (A549 [12]): Active
Activity (A549 [13]): Active
Activity (A549 [14]): Active
Activity (A549 [15]): Active
Activity (A549 [16]): 27.9%
Activity (A549 [17]): 67.8%
Activity (A549 [18]): 38.6%
Activity (A549 [19]): Tde
Activity (A549 [20]): 21.03%
Activity (A549 [21]): Active
inhibition (A549 [22]): Dose-dependent effect
inhibition [23]: Dose-dependent effect
inhibition [24]: Dose-dependent effect
Activity (A549 [25]): Active

Source: ChEMBL document CHEMBL4406881, “Design, synthesis and biological evaluation of benzoylacrylic acid shikonin ester derivatives as irreversible dual inhibitors of tubulin and EGFR” (Bioorg Med Chem, 2019)
